Bioassay records as filed in PubChem.
Smad3 FoxH1 inh: Smad3/FoxH1 peptide binding inhibitors, primary screen, biochemical, TR-FRET; inhibition, % at 25 µM; TR-FRET Smad3/Dy647-FoxH1 peptide binding, europium anti-His; Mothers against decapentaplegic homolog 3 (Homo sapiens), P84022; actives 0.29% (n = 88,000);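 active means compounds that reduce the energy-transfer binding signal between the protein and its labelled peptide by more than half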;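 further: 0% = Smad3 plus labelled peptide maximal FRET and 100% = peptide-only background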
FAK inh: FAK kinase inhibitors, primary screen, biochemical | biochemical FAK kinase activity assay | Focal adhesion kinase 1 (Homo sapiens), Q05397 | inhibition, %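 (tested at 7 µM)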 | actives 0.84% (n = 97,000); in the data active means inhibition above about 19%;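 further: 0% = DMSO and 100% = reference compound high control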
ERa SRC1 inh: ERα–SRC-1 coactivator interaction inhibitors, primary screen, biochemical, TR-FRET, ERα LBD, estradiol-bound. TR-FRET ER-alpha LBD / SRC-1 peptide. Estrogen receptor (Homo sapiens), P03372. inhibition, % at 25.6 µM. actives 1.7% (n = 86,000); in the data active means inhibition above about 50%;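 further: 0% = receptor plus peptide control and 100% = peptide only without receptor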
ERa coact pot: enhancers of ERα–SRC-1 coactivator binding, primary screen, biochemical, TR-FRET, ERα LBD, low estradiol; Estrogen receptor (Homo sapiens), P03372; TR-FRET ERalpha-LBD/SRC-Cy5 coactivator binding, 2 h; 100 = basal binding, no effect; coactivator binding (% of control), % at 25.6 µM; actives 1.3% (n = 86,000); AID 639, 2007; in the data active means activity above about 200%;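 further: binding measured in presence of low estradiol as agonist stimulus; 0% = peptide alone without receptor and 100% = receptor with peptide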
ERb coact inh: inhibitors of ERβ-SRC1 coactivator interaction, primary screen, biochemical, TR-FRET, ERβ LBD, SRC-1 peptide | inhibition, % at 25.6 µM | actives 1.3% (n = 86,000) | TR-FRET ER-beta LBD / SRC1-Cy5 peptide binding; receptor agonist-loaded with 1 µM estradiol | AID 633, 2007;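 active means compounds whose percent inhibition of the receptor-coactivator binding signal exceeds about 50% in the single-dose screen, limit read from the data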;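 further: 0% = receptor plus peptide wells without compound and 100% = peptide-only wells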
Target sequence (Q92731 whole entry, looked up, the tested form may be a part): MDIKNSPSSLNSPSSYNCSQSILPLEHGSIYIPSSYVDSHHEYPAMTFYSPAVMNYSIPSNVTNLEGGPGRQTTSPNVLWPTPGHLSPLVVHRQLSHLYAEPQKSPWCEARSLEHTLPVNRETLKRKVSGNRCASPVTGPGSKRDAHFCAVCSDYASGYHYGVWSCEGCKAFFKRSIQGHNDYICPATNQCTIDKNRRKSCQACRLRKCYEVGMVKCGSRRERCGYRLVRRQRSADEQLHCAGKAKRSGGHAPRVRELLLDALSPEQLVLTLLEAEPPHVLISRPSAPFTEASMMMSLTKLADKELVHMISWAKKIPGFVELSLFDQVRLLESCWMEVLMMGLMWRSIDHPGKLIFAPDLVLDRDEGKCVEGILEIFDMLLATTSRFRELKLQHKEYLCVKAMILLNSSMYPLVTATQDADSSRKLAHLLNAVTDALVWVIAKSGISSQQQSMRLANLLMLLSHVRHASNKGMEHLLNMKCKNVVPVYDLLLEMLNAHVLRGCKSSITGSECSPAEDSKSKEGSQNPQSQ
Rev-RRE block: HIV-1 Rev-RRE binding inhibitors, primary screen, biochemical, FRET, protein-RNA interaction; P05866; Rev peptide-RRE RNA binding; inhibition, % at 8 µM; actives 0.79% (n = 97,000);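 active means inhibition above the screen-wide mean plus 3 SD, cut at about 35% in these data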;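 further: 0% = median DMSO wells and 100% = median Neomycin B control wells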
Target sequence (P05866 whole entry, looked up): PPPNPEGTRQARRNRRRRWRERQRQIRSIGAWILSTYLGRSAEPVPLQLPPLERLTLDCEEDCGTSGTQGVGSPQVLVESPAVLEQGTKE
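System: Cy5-labelled duplex RRE RNA binding fluorescein-labelled HIV Rev peptide; Signal: fluorescein-to-Cy5 FRET, 480 nm excitation; Also added: labelled Rev peptide; Compound: one concentration, 8 µM nominal; Buffer or medium: HEPES pH 7.5 salt buffer with EDTA; Read-out: % inhibition of FRET ratio versus controls; Schedule: 5 min preincubation and 15 min binding, 25 °C.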
Starred values were filed as active, the others as inactive; · = no result shown; [ ] = dose if it differs, or a comment. A selection: hits, their analogues and other compounds. The true share with any hit is near 4%.

SMILES	Smad3 FoxH1 inh	FAK inh	ERa SRC1 inh	ERa coact pot	ERb coact inh	Rev-RRE block
Nc1ncnc2c1ncn2[C@H]1O[C@@H](C(=O)O)[C@H](O)[C@H]1O	0	·	·	·	·	·
CCCCC[C@@H](O)[C@@H]1C(=O)O[C@@H](C)[C@@H](O)C=C/C=C\C=CC=C/C=C(/C)[C@H](O)C[C@H](O)C[C@H](O)C[C@H](O)C[C@H](O)C[C@H](O)C[C@@H]1O	2	·	·	·	·	·
Cc1ccc(-c2nnc(SCC(=O)Nc3sc(C)c(C)c3C#N)n2C)cc1	16	12	3	248*[fluorescence artefact?]	11	-2
CCOC(=O)c1c(NC(=O)CSc2nnc(CNC(=O)c3ccco3)n2C)sc2c1CCC2	6	-4	65*	76	23	11
O=C(CC1C(=O)NCCN1C(=O)Nc1ccccc1)Nc1ccc2c(c1)OCO2 (stereo not given)	-9	0	2	99	10	11
CN1CCN(C(=O)C2CCC(CNS(=O)(=O)c3cccc4cccnc34)CC2)CC1 (stereo not given)	5	1	-8	114	-8	6
Cc1ccc(S(=O)(=O)N2CCN(C(=O)CSc3ncc(C(F)(F)F)cc3Cl)CC2)cc1	-22	2	69*	94	1	5
CC(C)c1cc[n+](-c2nc([O-])sc2C=O)cc1	·	2	·	·	·	20
COc1ccc(OC)c(NC(=O)CN2C(=O)c3ccccc3S2(=O)=O)c1	12	·	-2	121	-15	·
CCCCC(CCC(=O)Nc1nccs1)C(=O)O (stereo not given)	-16	-3	-3	106	-6	2
Cc1ccc(C(=O)NC2CCSC2=O)cc1 (stereo not given)	54*[fluorescence artefact?]	-1	6	113	1	6
C=CCn1c(=O)/c(=C/c2ccc(Cl)cc2)s/c1=C(/C#N)c1nnc2n1CCCCC2	9	1	-2	100	-7	-2
CC(=O)N(CCC(c1ccccc1)c1ccco1)Cc1cccs1 (stereo not given)	-14	-5	-6	74	-4	0
CCOC(=O)c1c(NC(=O)c2cccs2)sc2c1CCC2	-1	·	16	263*[fluorescence artefact?]	15	·
O=C1O[C@@H]([C@H](O)[C@H](O)[C@H](O)CO)[C@@H](O)[C@@H]1O	6	·	·	·	·	·
COc1ccc(Cl)cc1CN1CCN(c2nc(C)cc(C)c2C#N)CC1	1	1	3	123	-4	40*
COC(=O)c1cc2c(C)cc3ccc(C)cn3c-2c1C(=O)OC	·	1	·	·	·	36*
Cc1cccc2cc3c(N)c(C(=O)N4CCOCC4)sc3nc12	7	1	-8	111	-1	50*
O=S1(=O)C=C(Sc2nc3cc(Cl)ccc3o2)c2ccccc21	·	-1	·	·	·	7
O=C1c2ccccc2-c2ccc(NC(=O)[C@H]3CCCC[C@@H]3C(=O)O)cc21	4	·	·	·	·	·
O=C(Nc1ccc(F)cc1F)c1noc2c1CCC2	-14	·	86*[fluorescence artefact?]	38	91*[fluorescence artefact?]	·
CCN1CCN(Cc2ccc(NC(=O)Nc3ccccc3Cl)cc2)CC1	-7	·	-5	261*	11	·
O=C(c1ccco1)N1CCN(C(=O)c2cc(-c3ccccn3)nc3ccc(Cl)cc23)CC1	0	3	64*[fluorescence artefact?]	44	54*[fluorescence artefact?]	22
CNC(=O)c1ccc(-c2sc3nc(N4CCOCC4)c4c(c3c2N)CC(C)(C)OC4)o1	-13	-3	-12	107	-13	7
N=C1C=CC(=C(c2ccc(N)cc2)c2ccc(N)cc2)C=C1	3	·	·	·	·	·
SMILES	Smad3 FoxH1 inh	FAK inh	ERa SRC1 inh	ERa coact pot	ERb coact inh	Rev-RRE block
C[C@@]12CC[C@H]3c4ccc(O)cc4CC[C@@H]3[C@H]1CC[C@H]2OP(=O)(O)O	16	·	·	·	·	·
O=C(N/N=C/c1ccc(O)c(O)c1O)/C(=C/c1ccc([N+](=O)[O-])cc1)NC(=O)c1ccccc1	3	6	89*[fluorescence artefact?]	43	71*[fluorescence artefact?]	2
Cc1nnc(Oc2ccccc2F)c2ccccc12	3	11	51*	128	26	5
O=C(CSc1ncnc2sc3c(c12)CCCC3)N1CCC(c2noc3ccc(F)cc23)CC1	5	4	29	355*[fluorescence artefact?]	66*[fluorescence artefact?]	9
Cc1cccc(NC(=O)c2cc(-c3ccco3)nc3ccccc23)n1	9	-2	17	78	48	9
Nc1ccccc1S[C@@H](C[N+](=O)[O-])c1ccc2c(c1)OCO2	22	·	·	·	·	·
Cc1ccc2c(c1)c1c3n2CC(=C2C(=O)OC(C)(C)OC2=O)NC3CCC1 (stereo not given)	-6	0	44	82	54*[fluorescence artefact?]	11
O=C(Cn1cnc2sc(-c3ccccc3)cc2c1=O)NCc1ccccc1	4	9	59*[fluorescence artefact?]	216*	63*[fluorescence artefact?]	15
CCCNC(=O)C(=O)Nc1ccc(N(C)C)cc1	91*[fluorescence artefact?]	3	-2	105	-5	-2
CS(=O)(=O)c1ccc2nc(NC(=O)CCC(=O)c3cccs3)sc2c1	7	6	68*	67	40	15
CCOc1ccccc1C(=O)Nc1cccc(-c2nnc(-c3ccccc3)o2)c1	-13	12	39	317*[fluorescence artefact?]	25	-1
CCN(CC)C(=O)C(C)OC(=O)COc1ccc(Cl)cc1C (stereo not given)	15	-1	37	79	46	-3
O=C(c1cccc(F)c1)N1CCN(C(=O)c2cc3ncc(Br)cn3n2)CC1	-18	-1	55*	66	59*	4
NC[C@H]1O[C@H](n2cnc3c(N)ncnc32)C[C@@H]1O	-4	·	·	·	·	·
CN(C)c1ccc(NC(=O)N2CCOCC2)cc1	-5	5	43	24	64*[fluorescence artefact?]	3
CC1CC(C)CN(S(=O)(=O)c2ccc(C(=O)Nc3sccc3C(N)=O)cc2)C1 (stereo not given)	-7	2	15	253*[fluorescence artefact?]	21	6
Cc1ccc(-c2csc3ncn(CC(=O)N4CCOCC4)c(=O)c23)cc1C	3	3	16	68	78*[fluorescence artefact?]	8
O=C(COc1ccccc1)Nc1cccc(-c2nnc(-c3ccccc3)o2)c1	0	·	2	125	10	·
N=C(N)N1CCc2ccccc2C1	-2	·	-7	102	1	·
Nc1c(S(=O)(=O)c2ccccc2)c2nc3ccccc3nc2n1Cc1ccco1	19	-4	-28	70	17	43*
CC(C)(C)NC(=O)CN(C(=O)CNC(=O)c1cccs1)c1ccc2c(c1)OCCO2	·	-8	·	·	·	1
CCc1c(O)c2c(c(O)c1C(C)=O)C(=O)c1c(cc(O)c(C(=O)O)c1C(=O)O)C2=O	9	·	·	·	·	·
O=C(Nc1cccc(-c2cn3cccnc3n2)c1)c1ccco1	2	2	-6	95	5	7
COc1ccc(OC)c(NC2c3ccccc3C(=O)N2c2cccnc2)c1 (stereo not given)	13	6	8	97	17	3
CCNC1=C(Cl)C(=O)c2ccccc2C1=O	4	-1	-14	115	-23	-3
